Test results from ChEMBL document CHEMBL1287651, “Synthesis and in vitro antibacterial activity of fluoroquinolone derivatives containing 3-(N'-alkoxycarbamimidoyl)-4-(alkoxyimino) pyrrolidines” (2010).
Converted amounts (≈) assume the structure as drawn.

Experiments:
Type in all cases: functional
Enterococcus faecalis [1] = assay: Antibacterial activity against Enterococcus faecalis 08-10 after 18 to 24 hrs by twofold serial dilution method
Outline: (§1)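 MIC determined by the standard twofold serial dilution method on agar media, screening against Gram-positive and Gram-negative strains. Levofloxacin and gemifloxacin were run alongside as reference drugs.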

Staphylococcus aureus [2] = assay: Antibacterial activity against methicillin-sensitive Staphylococcus aureus 08-2 after 18 to 24 hrs by twofold serial dilution method
Outline: (§2)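 Standard twofold serial agar dilution method on agar media for MIC determination. Screened against representative Gram-positive and Gram-negative strains. Levofloxacin and GMFX served as control drugs.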

Pseudomonas aeruginosa [3] = assay: Antibacterial activity against Pseudomonas aeruginosa ATCC 27853 after 18 to 24 hrs by twofold serial dilution method; outline: as §1
Enterococcus faecalis [4] = assay: Antibacterial activity against Enterococcus faecalis 08-12 after 18 to 24 hrs by twofold serial dilution method; outline: as §1
Pseudomonas aeruginosa [5] = assay: Antibacterial activity against Pseudomonas aeruginosa 09-33 after 18 to 24 hrs by twofold serial dilution method; outline: as §1
[6] = system: Staphylococcus epidermidis; assay: Antibacterial activity against methicillin-resistant Staphylococcus epidermidis 09-3 after 18 to 24 hrs by twofold serial dilution method; outline: as §2
Klebsiella pneumoniae [7] = assay: Antibacterial activity against Klebsiella pneumoniae 09-23 after 18 to 24 hrs by twofold serial dilution method; outline: as §1
[8] = system: Staphylococcus epidermidis; assay: Antibacterial activity against methicillin-sensitive Staphylococcus epidermidis 09-3 after 18 to 24 hrs by twofold serial dilution method; outline: as §2
Streptococcus pneumoniae [9] = assay: Antibacterial activity against Streptococcus pneumoniae 08-2 after 18 to 24 hrs by twofold serial dilution method; outline: as §1
Escherichia coli [10] = assay: Antibacterial activity against Escherichia coli 08-22 after 18 to 24 hrs by twofold serial dilution method; outline: as §1
[11] = system: Staphylococcus epidermidis; assay: Antibacterial activity against methicillin-sensitive Staphylococcus epidermidis 09-6 after 18 to 24 hrs by twofold serial dilution method; outline: as §2
Streptococcus pneumoniae [12] = assay: Antibacterial activity against Streptococcus pneumoniae 08-4 after 18 to 24 hrs by twofold serial dilution method; outline: as §1
Staphylococcus aureus [13] = assay: Antibacterial activity against methicillin-resistant Staphylococcus aureus 08-1 after 18 to 24 hrs by twofold serial dilution method; outline: as §2
[14] = system: Staphylococcus epidermidis; assay: Antibacterial activity against methicillin-resistant Staphylococcus epidermidis 09-2 after 18 to 24 hrs by twofold serial dilution method; outline: as §2
[15] = system: Staphylococcus epidermidis; assay: Antibacterial activity against methicillin-resistant Staphylococcus epidermidis 09-4 after 18 to 24 hrs by twofold serial dilution method; outline: as §2
Staphylococcus aureus [16] = assay: Antibacterial activity against Staphylococcus aureus ATCC […] after 18 to 24 hrs by twofold serial dilution method; outline: as §1
Pseudomonas aeruginosa [17] = assay: Antibacterial activity against Pseudomonas aeruginosa 09-34 after 18 to 24 hrs by twofold serial dilution method; outline: as §1
Pseudomonas aeruginosa [18] = assay: Antibacterial activity against Pseudomonas aeruginosa 09-32 after 18 to 24 hrs by twofold serial dilution method; outline: as §1
Klebsiella pneumoniae [19] = assay: Antibacterial activity against Klebsiella pneumoniae 09-21 after 18 to 24 hrs by twofold serial dilution method; outline: as §1
Klebsiella pneumoniae [20] = assay: Antibacterial activity against Klebsiella pneumoniae 09-22 after 18 to 24 hrs by twofold serial dilution method; outline: as §1
Enterococcus faecium [21] = assay: Antibacterial activity against Enterococcus faecium 08-2 after 18 to 24 hrs by twofold serial dilution method; outline: as §1
Enterococcus faecium [22] = assay: Antibacterial activity against Enterococcus faecium 08-7 after 18 to 24 hrs by twofold serial dilution method; outline: as §1
Escherichia coli [23] = assay: Antibacterial activity against Escherichia coli 08-21 after 18 to 24 hrs by twofold serial dilution method; outline: as §1
Escherichia coli [24] = assay: Antibacterial activity against Escherichia coli ATCC 25922 after 18 to 24 hrs by twofold serial dilution method; outline: as §1
Pseudomonas aeruginosa [25] = assay: Antibacterial activity against Pseudomonas aeruginosa 09-35 after 18 to 24 hrs by twofold serial dilution method; outline: as §1

| SMILES | MIC (Enterococcus faecalis [1]) [µg/mL] | MIC (Staphylococcus aureus [2]) [µg/mL] | MIC (Pseudomonas aeruginosa [3]) [µg/mL] | MIC (Enterococcus faecalis [4]) [µg/mL] | MIC (Pseudomonas aeruginosa [5]) [µg/mL] | MIC [6] [µg/mL] | MIC (Klebsiella pneumoniae [7]) [µg/mL] | MIC [8] [µg/mL] | MIC (Streptococcus pneumoniae [9]) [µg/mL] | MIC (Escherichia coli [10]) [µg/mL] | MIC [11] [µg/mL] | MIC (Streptococcus pneumoniae [12]) [µg/mL] | MIC (Staphylococcus aureus [13]) [µg/mL] | MIC [14] [µg/mL] | MIC [15] [µg/mL] | MIC (Staphylococcus aureus [16]) [µg/mL] | MIC (Pseudomonas aeruginosa [17]) [µg/mL] | MIC (Pseudomonas aeruginosa [18]) [µg/mL] | MIC (Klebsiella pneumoniae [19]) [µg/mL] | MIC (Klebsiella pneumoniae [20]) [µg/mL] | other results |
| --- | --- | --- | --- | --- | --- | --- | --- | --- | --- | --- | --- | --- | --- | --- | --- | --- | --- | --- | --- | --- | --- |
| CCn1cc(C(=O)O)c(=O)c2cc(F)c(N3C/C(=N\OC)C(/C(N)=N\O)C3)c(F)c21 (stereo not given) | > 128 | 0.25 (≈ 0.59 µM) | 1 (≈ 2.36 µM) | > 128 | 1 (≈ 2.36 µM) | 0.25 (≈ 0.59 µM) | > 128 | 0.25 (≈ 0.59 µM) | 1 (≈ 2.36 µM) | > 128 | 0.25 (≈ 0.59 µM) | > 128 | 0.25 (≈ 0.59 µM) | 1 (≈ 2.36 µM) | 1 (≈ 2.36 µM) | 0.25 (≈ 0.59 µM) | 1 (≈ 2.36 µM) | 1 (≈ 2.36 µM) | > 128 | 1 (≈ 2.36 µM) | MIC (Enterococcus faecium [21]): > 128 µg/mL; MIC (Enterococcus faecium [22]): > 128 µg/mL; MIC (Escherichia coli [23]): > 128 µg/mL; MIC (Escherichia coli [24]): 128 µg/mL (≈ 302 µM); MIC (Pseudomonas aeruginosa [25]): > 128 µg/mL |
| CCO/N=C1\CN(c2nc3c(cc2F)c(=O)c(C(=O)O)cn3-c2ccc(F)cc2F)CC1/C(N)=N\OCC (stereo not given) | 128 (≈ 240 µM) | 0.06 (≈ 0.113 µM) | 64 (≈ 120 µM) | 128 (≈ 240 µM) | 128 (≈ 240 µM) | 0.06 (≈ 0.113 µM) | 128 (≈ 240 µM) | 32 (≈ 60.1 µM) | 128 (≈ 240 µM) | 128 (≈ 240 µM) | 32 (≈ 60.1 µM) | 128 (≈ 240 µM) | 32 (≈ 60.1 µM) | 0.06 (≈ 0.113 µM) | 64 (≈ 120 µM) | 0.06 (≈ 0.113 µM) | 128 (≈ 240 µM) | 128 (≈ 240 µM) | 16 (≈ 30 µM) | 128 (≈ 240 µM) | MIC (Enterococcus faecium [21]): 128 µg/mL (≈ 240 µM); MIC (Enterococcus faecium [22]): 128 µg/mL (≈ 240 µM); MIC (Escherichia coli [23]): 128 µg/mL (≈ 240 µM); MIC (Escherichia coli [24]): 16 µg/mL (≈ 30 µM); MIC (Pseudomonas aeruginosa [25]): 128 µg/mL (≈ 240 µM) |
| CCO/N=C1\CN(c2c(F)cc3c(=O)c(C(=O)O)cn(C4CC4)c3c2OC(F)F)CC1/C(N)=N\O (stereo not given) | > 128 | 1 (≈ 2.01 µM) | 128 (≈ 257 µM) | > 128 | > 128 | 1 (≈ 2.01 µM) | > 128 | 1 (≈ 2.01 µM) | 8 (≈ 16.1 µM) | > 128 | 0.25 (≈ 0.503 µM) | 8 (≈ 16.1 µM) | 0.25 (≈ 0.503 µM) | 1 (≈ 2.01 µM) | 1 (≈ 2.01 µM) | 0.5 (≈ 1.01 µM) | > 128 | 128 (≈ 257 µM) | > 128 | 8 (≈ 16.1 µM) | MIC (Enterococcus faecium [21]): > 128 µg/mL; MIC (Enterococcus faecium [22]): > 128 µg/mL; MIC (Escherichia coli [23]): > 128 µg/mL; MIC (Escherichia coli [24]): 128 µg/mL (≈ 257 µM); MIC (Pseudomonas aeruginosa [25]): 128 µg/mL (≈ 257 µM) |
| CCO/N=C1\CN(c2c(F)cc3c(=O)c(C(=O)O)cn(C4CC4)c3c2OC(F)F)CC1/C(N)=N\OC (stereo not given) | 32 (≈ 62.6 µM) | 0.25 (≈ 0.489 µM) | 8 (≈ 15.6 µM) | 32 (≈ 62.6 µM) | 64 (≈ 125 µM) | 0.25 (≈ 0.489 µM) | 32 (≈ 62.6 µM) | 0.125 (≈ 0.244 µM) | 64 (≈ 125 µM) | 64 (≈ 125 µM) | 0.25 (≈ 0.489 µM) | 64 (≈ 125 µM) | 0.25 (≈ 0.489 µM) | 64 (≈ 125 µM) | 0.25 (≈ 0.489 µM) | 0.125 (≈ 0.244 µM) | 64 (≈ 125 µM) | 64 (≈ 125 µM) | 32 (≈ 62.6 µM) | 32 (≈ 62.6 µM) | MIC (Enterococcus faecium [21]): 64 µg/mL (≈ 125 µM); MIC (Enterococcus faecium [22]): 64 µg/mL (≈ 125 µM); MIC (Escherichia coli [23]): 64 µg/mL (≈ 125 µM); MIC (Escherichia coli [24]): 16 µg/mL (≈ 31.3 µM); MIC (Pseudomonas aeruginosa [25]): 64 µg/mL (≈ 125 µM) |
| CO/N=C1\CN(c2c(F)cc3c(=O)c(C(=O)O)cn4c3c2OC[C@@H]4C)CC1/C(N)=N\O (stereo not given in full) | > 128 | 4 (≈ 9.23 µM) | 32 (≈ 73.8 µM) | > 128 | > 128 | 0.25 (≈ 0.577 µM) | > 128 | 0.25 (≈ 0.577 µM) | 0.25 (≈ 0.577 µM) | > 128 | 0.25 (≈ 0.577 µM) | 16 (≈ 36.9 µM) | 0.25 (≈ 0.577 µM) | 0.25 (≈ 0.577 µM) | 0.25 (≈ 0.577 µM) | 0.125 (≈ 0.288 µM) | > 128 | 64 (≈ 148 µM) | > 128 | 16 (≈ 36.9 µM) | MIC (Enterococcus faecium [21]): > 128 µg/mL; MIC (Enterococcus faecium [22]): > 128 µg/mL; MIC (Escherichia coli [23]): > 128 µg/mL; MIC (Escherichia coli [24]): 128 µg/mL (≈ 295 µM); MIC (Pseudomonas aeruginosa [25]): 128 µg/mL (≈ 295 µM) |
| CO/N=C1\CN(c2c(F)cc3c(=O)c(C(=O)O)cn(CCF)c3c2F)CC1/C(N)=N\O (stereo not given) | > 128 | > 128 | > 128 | > 128 | > 128 | 1 (≈ 2.27 µM) | > 128 | 0.5 (≈ 1.13 µM) | 1 (≈ 2.27 µM) | > 128 | 1 (≈ 2.27 µM) | > 128 | 1 (≈ 2.27 µM) | > 128 | 0.5 (≈ 1.13 µM) | 1 (≈ 2.27 µM) | > 128 | > 128 | > 128 | > 128 | MIC (Enterococcus faecium [21]): > 128 µg/mL; MIC (Enterococcus faecium [22]): > 128 µg/mL; MIC (Escherichia coli [23]): > 128 µg/mL; MIC (Escherichia coli [24]): > 128 µg/mL; MIC (Pseudomonas aeruginosa [25]): > 128 µg/mL |
| CCO/N=C(/N)C1CN(c2nc3c(cc2F)c(=O)c(C(=O)O)cn3-c2ccc(F)cc2F)C/C1=N\OC (stereo not given) | > 128 | 0.25 (≈ 0.482 µM) | > 128 | > 128 | > 128 | 0.25 (≈ 0.482 µM) | > 128 | 0.125 (≈ 0.241 µM) | > 128 | > 128 | 0.25 (≈ 0.482 µM) | > 128 | 0.25 (≈ 0.482 µM) | 2 (≈ 3.86 µM) | 0.25 (≈ 0.482 µM) | 0.125 (≈ 0.241 µM) | > 128 | > 128 | > 128 | 32 (≈ 61.7 µM) | MIC (Enterococcus faecium [21]): > 128 µg/mL; MIC (Enterococcus faecium [22]): > 128 µg/mL; MIC (Escherichia coli [23]): > 128 µg/mL; MIC (Escherichia coli [24]): > 128 µg/mL; MIC (Pseudomonas aeruginosa [25]): > 128 µg/mL |
